Data from ChEMBL document CHEMBL3992505, “Optimization of substituted imidazobenzodiazepines as novel asthma treatments” (Eur J Med Chem, 2017).

What was measured:
Liver [1] = experiment: Metabolic stability in mouse liver microsomes assessed as compound remaining at 10 uM after 1 hr by LC-MS/MS analysis; format: ADME, microsome
How it was run: (§1)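 Compound stability was measured in human or mouse liver microsomes as percent remaining after 1 h. Data came from two independent experiments, each run in triplicate.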

[2] = Cytotoxicity in HEK293 cells after 48 hrs by Cell-titer Glo reagent based assay; conditions: human, read-out: LD50
How it was run: (§2)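 Cells (HEK293, HepG2 or BEAS2B) exposed to compounds at a range of concentrations for 48 h; viability read by Cell-Titer Glo luminescence. Normalized to DMSO (negative) and 3-dibutylamino-1-(4-hexyl-phenyl)-propan-1-one at 150 μM final in DMSO (positive).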

[3] = Cytotoxicity in human HepG2 cells after 48 hrs by Cell-titer Glo reagent based assay; conditions: read-out: LD50; how it was run: as §2
Liver [4] = experiment: Metabolic stability in human liver microsomes assessed as compound remaining at 10 uM after 1 hr by LC-MS/MS analysis; format: ADME, microsome; how it was run: as §1
Liver [5] = experiment: (§3) Half life in mouse liver microsomes at 10 uM by LC-MS/MS analysis; format: ADME, microsome; conditions: microsomes, 10 µM
[6] = Cytotoxicity in human BEAS2B cells after 48 hrs by Cell-titer Glo reagent based assay; set-up: species or system BEAS-2B; conditions: read-out: LD50; how it was run: as §2
[7] = Half life in human liver microsomes at 10 uM by LC-MS/MS analysis; format: ADME, microsome
[8] = as §3; format: ADME, microsome; conditions: liver microsomes
[9] = Solubility of the compound in 50% PBS/40% propylene glycol/10% DMSO at 10 uM; format: physicochemical; conditions: buffer
Mus musculus [10] = experiment: Neurotoxicity in Swiss Webster mouse assessed as induction of senorimotor impairment at 40 mg/kg, ip administered 10 mins prior to testing and measured for 3 mins at 10 to 60 mins after drug administration by rotarod method; format: toxicity, organism-based; conditions: in vivo
How it was run: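 Swiss Webster mice, pre-trained at 15 rpm until they held on for 3 min at three consecutive sessions, were given a single i.p. dose of 40 mg/kg in 10% DMSO/40% propylene glycol/50% PBS. Rotarod at 15 rpm for 3 min at 10, 30 and 60 min after dosing. Falls before 3 min scored as fail, with time of fall recorded. N = 10, mean ± SEM. Vehicle and diazepam 5 mg/kg i.p. controls. Mice rested 2–3 days between doses.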

[11] = Solubility of the compound in PBS/1% DMSO at 10 uM; format: physicochemical; conditions: buffer
How it was run: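 Solubility was judged at 10 μM in PBS containing 1% DMSO.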

Mus musculus [12] = experiment: Neurotoxicity in Swiss Webster mouse assessed as induction of senorimotor impairment at 15 mg/kg administered 10 mins prior to testing and measured for 3 mins at 10 to 60 mins after drug administration by rotarod method; format: toxicity, organism-based; conditions: in vivo

Row | Structure (SMILES) | Stability (Liver [1]) [%] | CC50 at 48 h [2] [µM] | CC50 at 48 h [3] [µM] | Stability (Liver [4]) [%] | t1/2 (Liver [5]) [h] | CC50 at 48 h [6] [µM] | half-life at 10 µM [7] [h] | half-life at 10 µM [8] [h] | solubility [9] | Activity (Mus musculus [10]) | solubility [11] | Activity (Mus musculus [12])
1 | CCNC(=O)c1ncn2c1[C@@H]1CCCN1C(=O)c1cc(OC)ccc1-2 | 50.1 | > 400 | > 400 | 90.7 | 4.72 | > 400 | 12.2 |  |  |  |  | 
2 | COc1ccc2c(c1)C(=O)N1CCC[C@H]1c1c(C(=O)O)ncn1-2 | 52.9 | > 400 | > 400 | 56.1 |  | > 400 | 1.33 | 1.22 |  |  |  | 
3 | COc1ccc2c(c1)C(=O)N1CCC[C@H]1c1c(C(=O)OCC(C)C)ncn1-2 | 13.4 | > 100 | > 200 | 77.8 |  | > 200 | 2.82 | 0.325 | Insoluble |  |  | 
4 | [2H]C([2H])([2H])Oc1ccc2c(c1)C(=O)N1CCC[C@H]1c1c(C(=O)NC(C)(C)C)ncn1-2 | 9.4 | > 200 | > 400 | 95.6 | 21.5 | > 400 | 7.15 |  |  | Toxic |  | 
5 | [2H]C([2H])([2H])Oc1ccc2c(c1)C(=O)N1CCC[C@H]1c1c(C(=O)NC)ncn1-2 | 56.8 | > 100 | > 400 | 94.9 |  | > 400 | 23.9 | 1.29 |  |  |  | 
6 | [2H]C([2H])([2H])Oc1ccc2c(c1)C(=O)N1CCC[C@H]1c1c(C(=O)OC)ncn1-2 | 85.9 | > 400 | > 400 | 92.9 |  | > 400 | 16.3 | 4.75 |  | Toxic |  | 
7 | [2H]C([2H])([2H])Oc1ccc2c(c1)C(=O)N1CCC[C@H]1c1c(C(=O)OC(C(F)(F)F)C(F)(F)F)ncn1-2 | 62.5 | > 200 | > 400 | 77.1 |  | > 400 | 3.4 | 1.82 | Insoluble |  |  | 
8 | [2H]C([2H])([2H])Oc1ccc2c(c1)C(=O)N1CCC[C@H]1c1c(C(=O)SCC)ncn1-2 |  | > 100 | > 100 |  |  | > 100 |  |  | Insoluble |  | Insoluble | 
9 | COC(=O)c1ncn2c1[C@@H]1CCCN1C(=O)c1cc(OC)ccc1-2 | 70.3 | > 400 | > 400 | 89.7 |  | > 400 | 11.1 | 2.15 |  |  |  | 
10 | CC(C)(C)OC(=O)c1ncn2c1[C@@H]1CCCN1C(=O)c1cc(O)ccc1-2 | 46.6 | > 400 | > 400 | 90.6 |  | > 400 | 9.65 | 0.96 |  |  |  | 
11 | COc1ccc2c(c1)C(=O)N1CCC[C@H]1c1c(C(=O)NC(C)(C)C)ncn1-2 | 4.2 | > 200 | > 400 | 92.8 | 10.4 | > 400 | 3.23 |  |  |  |  | 
12 | [2H]C([2H])([2H])Oc1ccc2c(c1)C(=O)N1CCC[C@H]1c1c(C(=O)SC(C)(C)C)ncn1-2 |  | 16.8 | > 100 |  |  | > 100 |  |  |  |  | Insoluble | 
13 | COc1ccc2c(c1)C(=O)N1CCC[C@H]1c1c(C(=O)OC(C)(C)C)ncn1-2 | 16.2 | > 100 | > 400 | 92.1 |  | > 200 | 11.9 | 0.402 |  |  |  | Toxic
14 | [2H]C([2H])([2H])Oc1ccc2c(c1)C(=O)N1CCC[C@H]1c1c(C(=O)N(C)C)ncn1-2 | 83.1 | > 400 | > 400 | 96.3 |  | > 400 | 13.3 | 24.7 |  | Non-Toxic |  | 
15 | [2H]C([2H])([2H])Oc1ccc2c(c1)C(=O)N1CCC[C@H]1c1c(C(=O)OCC(C)C)ncn1-2 | 22.4 | > 100 | > 200 | 78.7 |  | > 200 | 3.35 | 0.448 |  | Toxic |  | 
16 | CCOC(=O)c1ncn2c1[C@@H]1CCCN1C(=O)c1cc(O)ccc1-2 | 91.1 | > 400 | > 400 | 91.7 |  | > 400 | 11 | 9 |  | Non-Toxic |  | 
17 | COc1ccc2c(c1)C(=O)N1CCC[C@H]1c1c(C(=O)NC3CC3)ncn1-2 | 91.3 | > 200 | > 400 | 79.9 | 0.222 | > 400 | 13.1 |  |  |  |  | 
18 | CCSC(=O)c1ncn2c1[C@@H]1CCCN1C(=O)c1cc(OC)ccc1-2 |  | > 100 | > 100 |  |  | > 100 |  |  | Insoluble |  | Insoluble | 
19 | [2H]C([2H])([2H])Oc1ccc2c(c1)C(=O)N1CCC[C@H]1c1c(C(=O)NC3CC3)ncn1-2 | 94.1 | > 200 | > 400 | 88.1 | 0.295 | > 400 | 30 |  |  |  |  | 
20 | CNC(=O)c1ncn2c1[C@@H]1CCCN1C(=O)c1cc(OC)ccc1-2 | 54.3 | > 100 | > 400 | 93.8 |  | > 400 | 16.3 | 1.08 |  | Toxic |  | 
21 | [2H]C([2H])([2H])Oc1ccc2c(c1)C(=O)N1CCC[C@H]1c1c(C(=O)OC(C)(C)C)ncn1-2 | 17.6 | > 100 | > 400 | 91.9 |  | > 200 | 16.9 | 0.428 |  |  |  | 
22 | [2H]C([2H])([2H])Oc1ccc2c(c1)C(=O)N1CCC[C@H]1c1c(C(=O)NCC)ncn1-2 | 94.8 | > 400 | > 400 | 93.5 |  | > 400 | 21.3 | 4.55 |  | Non-Toxic |  | 
23 | COc1ccc2c(c1)C(=O)N1CCC[C@H]1c1c(C(=O)OC(C(F)(F)F)C(F)(F)F)ncn1-2 |  | > 200 | > 400 |  |  | > 400 |  |  | Insoluble |  | Insoluble | 
24 | [2H]C([2H])([2H])Oc1ccc2c(c1)C(=O)N1CCC[C@H]1c1c(C(=O)O)ncn1-2 | 84.6 | > 400 | > 400 | 84.6 |  | > 400 | 5.6 | 4.71 |  | Non-Toxic |  | 
25 | CCOC(=O)c1ncn2c1[C@@H]1CCCN1C(=O)c1cc(OC)ccc1-2 | 85.4 | > 400 | > 400 | 99.1 |  | > 400 |  | 5.3 |  |  |  | 
26 | COc1ccc2c(c1)C(=O)N1CCC[C@H]1c1c(C(=O)SC(C)(C)C)ncn1-2 |  | 18.8 | > 100 |  |  | > 100 |  |  | Insoluble |  | Insoluble | 
27 | [2H]C([2H])([2H])Oc1ccc2c(c1)C(=O)N1CCC[C@H]1c1c(C(=O)OCC)ncn1-2 | 85.5 | > 400 | > 400 | 92.8 |  | > 400 | 14 | 5.85 |  |  |  | 
